Experimental data: ChEMBL document CHEMBL3612066, “Design, Synthesis, and Biological Evaluation of Pyrazolo[1,5-a]pyridine-3-carboxamides as Novel Antitubercular Agents” (ACS Med Chem Lett, 2015)
≈ marks a conversion by molar mass, not a printed value.

How the values were obtained:
[1] = test system: Mycobacterium tuberculosis; assay: Antitubercular activity against fluorescent reporter strain of Mycobacterium tuberculosis H37Rv after 5 days by fluorescence assay; format: functional, organism-based; conditions: 120 h
In short: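 A fluorescent reporter strain of Mtb H37Rv was grown in liquid medium under aerobic conditions, and growth was read by fluorescence. MIC, IC50 and IC90 were determined.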

[2] = test system: Mycobacterium tuberculosis; assay: Antitubercular activity against Mycobacterium tuberculosis H37Ra after 7 days by microplate alamar blue assay; format: functional; conditions: 168 h
Vero = assay: Cytotoxicity against African green monkey Vero cells after 72 hrs by CCK8 assay; format: cell-based; conditions: Chlorocebus sabaeus
In short: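 VERO African green monkey kidney cells; growth inhibition read by CCK-8 assay and reported as IC50. Values are means of two or more independent experiments, with variation <20%.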

[3] = test system: Mycobacterium tuberculosis; assay: Antitubercular activity against Mycobacterium tuberculosis H37Rv after 7 days by microplate alamar blue assay; format: functional; conditions: 168 h
In short: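 MIC against Mtb H37Rv by microplate alamar blue assay (MABA); MIC values interpolated by curve fitting.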

[4] = test system: Mycobacterium tuberculosis; assay: Antitubercular activity against autoluminescent Mycobacterium tuberculosis H37Ra infected in noninvasive BALB/c mouse assessed as bactericidal activity by measuring reduction in relative light unit at 100 mg/kg, po qd for 6 days relative to control; format: functional
In short: (§1)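 Mice were infected intravenously with log-phase, marker-free autoluminescent Mtb H37Ra at 2 × 10^6 CFU per mouse. They were then dosed by oral gavage once daily for 6 consecutive days at 4, 20 or 100 mg/kg/day, with CMC-Na as vehicle. Bioluminescence (RLU) was read in the same live, anesthetized mice every other day and expressed as the RLUdayn/RLUday0 ratio. Mortality was monitored during treatment.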

Mus musculus = assay: Toxicity in autoluminescent Mycobacterium tuberculosis H37Ra infected noninvasive BALB/c mouse assessed as mortality at 4 to 100 mg/kg, po qd for 6 days; format: organism-based; conditions: in vivo, 144 h; in short: as §1
[5] = test system: Mycobacterium tuberculosis; assay: Antitubercular activity against autoluminescent Mycobacterium tuberculosis H37Ra infected in po dosed noninvasive BALB/c mouse assessed as bioluminescence intensity by measuring relative light unit administered qd for 6 days; format: functional, organism-based; in short: as §1
[6] = test system: Mycobacterium tuberculosis; assay: Antitubercular activity against autoluminescent Mycobacterium tuberculosis H37Ra infected in noninvasive BALB/c mouse assessed as bioluminescence intensity by measuring relative light unit at 4 mg/kg, po qd for 6 days; format: functional; in short: as §1
[7] = test system: Mycobacterium tuberculosis; assay: Antitubercular activity against autoluminescent Mycobacterium tuberculosis H37Ra infected in noninvasive BALB/c mouse assessed as bactericidal activity by measuring reduction in relative light unit at 100 mg/kg, po qd for 4 days relative to control; format: functional
[8] = test system: Mycobacterium tuberculosis; assay: Antitubercular activity against autoluminescent Mycobacterium tuberculosis H37Ra infected in noninvasive BALB/c mouse assessed as bioluminescence intensity by measuring relative light unit at 100 mg/kg, po qd for 6 days; format: functional; in short: as §1
[9] = test system: Mycobacterium tuberculosis; assay: Antitubercular activity against autoluminescent Mycobacterium tuberculosis H37Ra infected in noninvasive BALB/c mouse assessed as bactericidal activity by measuring reduction in relative light unit at 100 mg/kg, po qd for 2 days relative to control; format: functional; in short: as §1
[10] = test system: Mycobacterium tuberculosis; assay: Antitubercular activity against autoluminescent Mycobacterium tuberculosis H37Ra infected in noninvasive BALB/c mouse assessed as bioluminescence intensity by measuring relative light unit at 20 mg/kg, po qd for 6 days; format: functional; in short: as §1

SMILES	MIC [2] [µM]	IC50 (Vero) [nM]	MIC [3] [µM]	other results
Cc1ccn2nc(C)c(C(=O)NCc3ccc(N4CCN(c5ccc(F)cc5)CC4)cc3)c2c1	0.0066 (≈ 0.00302 µg/mL)	> 100000	0.0131 (≈ 0.00599 µg/mL)	IC50 [1]: 2.5 nM; IC90 [1]: 6.5 nM; MIC [1]: 0.0063 µM (≈ 0.00288 µg/mL)
Cc1nn2ccc(-c3ccccc3)cc2c1C(=O)NCc1ccc(N2CCC(c3ccc(OC(F)(F)F)cc3)CC2)cc1	> 17.1		0.479 (≈ 0.28 µg/mL)	
Cc1nn2ccc(Cl)cc2c1C(=O)NCc1ccc(N2CCC(c3ccc(OC(F)(F)F)cc3)CC2)cc1	0.0184 (≈ 0.00999 µg/mL)	> 100000	0.0074 (≈ 0.00402 µg/mL)	
NNC(=O)c1ccncc1 [ISONIAZID]	0.729 (≈ 0.1 µg/mL)		2.99 (≈ 0.41 µg/mL)	
Cc1ccn2nc(C)c(C(=O)NCc3ccc(-c4ccc(OC(F)(F)F)cc4)cc3)c2c1	0.0068 (≈ 0.00299 µg/mL)	50700	0.0137 (≈ 0.00602 µg/mL)	
Cc1ccn2nc(C)c(C(=O)NCc3ccc(N4CCC(C(F)(F)F)CC4)cc3)c2c1	0.0023 (≈ 0.00099 µg/mL)	> 100000	0.0139 (≈ 0.00598 µg/mL)	
Cc1ccn2nc(C)c(C(=O)NCc3ccc(N4CCC(c5ccc(OC(F)(F)F)cc5)CC4)cc3)c2c1	0.0057 (≈ 0.00298 µg/mL)	> 100000	0.0077 (≈ 0.00402 µg/mL)	IC50 [1]: 5.1 nM; IC90 [1]: 12 nM; MIC [1]: 0.011 µM (≈ 0.00575 µg/mL)
CCc1nn2ccc(Cl)cc2c1C(=O)NCc1ccc(N2CCC(c3ccc(OC(F)(F)F)cc3)CC2)cc1	0.0538 (≈ 0.03 µg/mL)	> 100000	0.0108 (≈ 0.00602 µg/mL)	IC50 [1]: 31.3 nM; IC90 [1]: 150 nM; MIC [1]: 0.129 µM (≈ 0.0719 µg/mL)
O=C(NCc1ccc(N2CCC(c3ccc(OC(F)(F)F)cc3)CC2)cc1)c1cnn2ccc(Cl)cc12	18.9 (≈ 10 µg/mL)		0.359 (≈ 0.19 µg/mL)	
O=C(NCc1ccc(N2CCC(c3ccc(OC(F)(F)F)cc3)CC2)cc1)c1c(-c2ccccc2)nn2ccc(Cl)cc12	> 16.5		1.55 (≈ 0.936 µg/mL)	
Cc1ccn2nc(C)c(C(=O)NCc3ccc(N(C)C)cc3)c2c1	0.31 (≈ 0.1 µg/mL)	> 100000	0.0868 (≈ 0.028 µg/mL)	
CO[C@H]1/C=C/O[C@@]2(C)Oc3c(C)c(O)c4c(O)c(c(/C=N/N5CCN(C)CC5)c(O)c4c3C2=O)NC(=O)/C(C)=C\C=C\[C@H](C)[C@H](O)[C@@H](C)[C@@H](O)[C@@H](C)[C@H](OC(C)=O)[C@@H]1C [RIFAMPIN]	0.00364 (≈ 0.003 µg/mL)		0.0364 (≈ 0.03 µg/mL)	IC50 [1]: 4.1 nM; IC90 [1]: 6.9 nM; MIC [1]: 0.0065 µM (≈ 0.00535 µg/mL)
Cc1ccc2c(C(=O)NCc3ccc(N4CCC(c5ccc(OC(F)(F)F)cc5)CC4)cc3)c(C)nn2c1	0.574 (≈ 0.3 µg/mL)	> 100000	0.0134 (≈ 0.007 µg/mL)	
Cc1nn2cccc(C)c2c1C(=O)NCc1ccc(N2CCC(c3ccc(OC(F)(F)F)cc3)CC2)cc1	> 19.1		1.15 (≈ 0.6 µg/mL)	
Cc1nn2ccc(C(F)(F)F)cc2c1C(=O)NCc1ccc(N2CCC(c3ccc(OC(F)(F)F)cc3)CC2)cc1	1.73 (≈ 1 µg/mL)	> 100000	0.052 (≈ 0.03 µg/mL)	
Cc1nn2ccccc2c1C(=O)NCc1ccc(N2CCC(c3ccc(OC(F)(F)F)cc3)CC2)cc1	0.59 (≈ 0.3 µg/mL)	> 100000	0.0098 (≈ 0.00498 µg/mL)	
O=C(NCc1ccc(N2CCC(c3ccc(OC(F)(F)F)cc3)CC2)cc1)c1c(C2CC2)nn2ccc(Cl)cc12	0.176 (≈ 0.1 µg/mL)	> 100000	0.0176 (≈ 0.01 µg/mL)	
Cc1nn2ccc(C(C)C)cc2c1C(=O)NCc1ccc(N2CCC(c3ccc(OC(F)(F)F)cc3)CC2)cc1	1.82 (≈ 1 µg/mL)		0.0472 (≈ 0.026 µg/mL)	
Cc1ccn2nc(C)c(C(=O)NCc3ccc(N4CCCCC4)cc3)c2c1	0.0276 (≈ 0.01 µg/mL)	> 100000	0.0166 (≈ 0.00602 µg/mL)	
CCc1ccn2nc(C)c(C(=O)NCc3ccc(N4CCC(c5ccc(OC(F)(F)F)cc5)CC4)cc3)c2c1	0.0186 (≈ 0.00998 µg/mL)	> 100000	0.0112 (≈ 0.00601 µg/mL)	
Cc1ccn2nc(C)c(C(=O)NCc3ccc(C(F)(F)F)cc3)c2c1	0.288 (≈ 0.1 µg/mL)	> 100000	0.0691 (≈ 0.024 µg/mL)	
Cc1nn2ccc(C(C)(C)C)cc2c1C(=O)NCc1ccc(N2CCC(c3ccc(OC(F)(F)F)cc3)CC2)cc1	> 17.7		> 1.77	
CCc1nc2ccc(Cl)cn2c1C(=O)NCc1ccc(N2CCC(c3ccc(OC(F)(F)F)cc3)CC2)cc1 [TELACEBEC]	0.0054 (≈ 0.00301 µg/mL)	> 100000	0.0108 (≈ 0.00602 µg/mL)	
COc1ccn2nc(C)c(C(=O)NCc3ccc(N4CCC(c5ccc(OC(F)(F)F)cc5)CC4)cc3)c2c1	0.0056 (≈ 0.00302 µg/mL)	> 100000	0.0111 (≈ 0.00598 µg/mL)	IC50 [1]: 2.5 nM; IC90 [1]: 5.7 nM; MIC [1]: 0.0056 µM (≈ 0.00302 µg/mL); RLU [4]: 6.5; Activity (Mus musculus): Non-toxic; Activity [5]: Dose-dependent effect; RLU [6]: 0.4; RLU [7]: 5; RLU [8]: 0.15; RLU [9]: 3.6; RLU [10]: 0.19
Cc1nn2c(C)cccc2c1C(=O)NCc1ccc(N2CCC(c3ccc(OC(F)(F)F)cc3)CC2)cc1	5.74 (≈ 3 µg/mL)		0.115 (≈ 0.06 µg/mL)	
